ChEMBL document CHEMBL1137710, “Synthesis and in vitro antitumor activity of new quinoxaline derivatives” (2009)

Legend:
Assay type in all cases: functional
HOP-92 = experiment: Growth inhibition of human HOP92 cells after 48 hrs by sulforhodamine B assay; details: HOP-92, 48 h
Outline: (§1)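 NCI 60-human-tumor-cell-line panel, with compounds tested over a 5-log dose range. Values are taken from dose-response curves as log10 molar concentrations: GI50 is 50% net growth inhibition, TGI is total growth inhibition, and LC50 is 50% net cell death.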

Malme-3M = experiment: Growth inhibition of human MALME-3M cells after 48 hrs by sulforhodamine B assay; outline: as §1
K562 = experiment: Growth inhibition of human K562 cells after 48 hrs by sulforhodamine B assay; details: K562, 48 h; outline: as §1
CCRF-CEM = experiment: Growth inhibition of human CCRF-CEM cells after 48 hrs by sulforhodamine B assay; outline: as §1
HCT-15 = experiment: Growth inhibition of human HCT15 cells after 48 hrs by sulforhodamine B assay; details: HCT-15, 48 h; outline: as §1
T47D = experiment: Growth inhibition of human T47D cells after 48 hrs by sulforhodamine B assay
Outline: (§2)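 Run in the NCI 60-human-tumour-cell-line panel, tested over a 5-log dose range. Dose–response curves gave three values per cell line, each as a log10 molar concentration: GI50 (50% inhibition of net cell growth), TGI (total inhibition of net growth) and LC50 (50% net cell death). The mean graph midpoint is the arithmetic mean over all lines, with insensitive lines entered at the highest concentration tested.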

HT-29 = experiment: Growth inhibition of human HT-29 cells after 48 hrs by sulforhodamine B assay; details: HT-29, 48 h; outline: as §1
CAKI-1 = experiment: Growth inhibition of human Caki1 cells after 48 hrs by sulforhodamine B assay; details: CAKI-1, 48 h; outline: as §1
SK-OV-3 = experiment: Growth inhibition of human SKOV3 cells after 48 hrs by sulforhodamine B assay; details: SK-OV-3, 48 h; outline: as §1
786-0 = experiment: Growth inhibition of human 786-0 cells after 48 hrs by sulforhodamine B assay; details: 786-0, 48 h; outline: as §1
M14 = experiment: Growth inhibition of human M14 cells after 48 hrs by sulforhodamine B assay; details: M14, 48 h; outline: as §1
MDA-MB-231 = experiment: Growth inhibition of human MDA-MB-231 cells after 48 hrs by sulforhodamine B assay; details: MDA-MB-231, 48 h; outline: as §1
OVCAR-3 = experiment: Growth inhibition of human OVCAR-3 cells after 48 hrs by sulforhodamine B assay; details: OVCAR-3, 48 h; outline: as §1
UACC-62 = experiment: Growth inhibition of human UACC62 cells after 48 hrs by sulforhodamine B assay; details: UACC-62, 48 h; outline: as §2
UO-31 = experiment: Growth inhibition of human UO31 cells after 48 hrs by sulforhodamine B assay; details: UO-31, 48 h; outline: as §2
TK-10 = experiment: Growth inhibition of human TK10 cells after 48 hrs by sulforhodamine B assay; details: TK-10, 48 h; outline: as §2
SN12C = experiment: Growth inhibition of human SN12C cells after 48 hrs by sulforhodamine B assay; outline: as §2
A498 = experiment: Growth inhibition of human A498 cells after 48 hrs by sulforhodamine B assay; details: A498, 48 h; outline: as §1
HL-60(TB) = experiment: Growth inhibition of human HL-60(TB) cells after 48 hrs by sulforhodamine B assay; details: HL-60, 48 h
Outline: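 Tested only on compounds active in a three-line prescreen, in the NCI 60-human-tumour-cell-line panel over a 5-log dose range. Values come from dose–response curves as log10 molar GI50, the concentration inhibiting 50% net cell growth. Log10 TGI (total growth inhibition) and log10 LC50 (50% net cell death) were derived too. Mean graph midpoints include insensitive lines at the highest concentration tested.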

NCI-H460 = experiment: Growth inhibition of human NCI-H460 cells after 48 hrs by sulforhodamine B assay; details: NCI-H460, 48 h; outline: as §1
KM12 = experiment: Growth inhibition of human KM12 cells after 48 hrs by sulforhodamine B assay; details: KM12, 48 h; outline: as §1
NCI/ADR-RES = experiment: Growth inhibition of human NCI/ADR-RES cells after 48 hrs by sulforhodamine B assay; outline: as §1
HOP-62 = experiment: Growth inhibition of human HOP62 cells after 48 hrs by sulforhodamine B assay; details: HOP-62, 48 h; outline: as §1
BT-549 = experiment: Growth inhibition of human BT549 cells after 48 hrs by sulforhodamine B assay; details: BT-549, 48 h; outline: as §1
OVCAR-4 = experiment: Growth inhibition of human OVCAR4 cells after 48 hrs by sulforhodamine B assay; details: OVCAR-4, 48 h; outline: as §1
SF-539 = experiment: Growth inhibition of human SF539 cells after 48 hrs by sulforhodamine B assay; details: SF-539, 48 h; outline: as §1
EKVX = experiment: Growth inhibition of human EKVX cells after 48 hrs by sulforhodamine B assay; outline: as §1
NCI-H522 = experiment: Growth inhibition of human NCI-H522 cells after 48 hrs by sulforhodamine B assay; details: NCI-H522, 48 h; outline: as §1
[1] = read-out: pLC50 (the source's name) (converted)

## COc1cc(CNc2nc3cc(N)cc(N)c3nc2-c2ccccc2)cc(OC)c1
HOP-92
  GI50: 1.15 µM
  LC50 (50% net cell death): 9.55 µM
HOP-92; read-out: pTGI (converted)
  TGI: 3.31 µM
Malme-3M
  GI50: 4.9 µM
Malme-3M; [1]
  CC50: > 100 µM
Malme-3M; read-out: pTGI (converted)
  TGI: 33.9 µM
K562
  GI50: 3.63 µM
  LC50: > 100 µM
K562; read-out: pTGI (converted)
  TGI: 9.33 µM
CCRF-CEM
  GI50: 1.74 µM
  LC50: > 100 µM
CCRF-CEM; read-out: pTGI (converted)
  TGI: 5.62 µM
HCT-15
  GI50: 19.5 µM
T47D
  GI50: 1.66 µM
T47D; [1]
  CC50: > 100 µM
T47D; read-out: pTGI (converted)
  TGI: 4.57 µM
HT-29
  GI50: 8.13 µM
  LC50: > 100 µM
HT-29; read-out: pTGI (converted)
  TGI: 44.7 µM
CAKI-1
  GI50: 15.8 µM
CAKI-1; [1]
  CC50: > 100 µM
CAKI-1; read-out: pTGI (converted)
  TGI: > 100 µM
SK-OV-3
  GI50: 15.1 µM
SK-OV-3; [1]
  CC50: > 100 µM
SK-OV-3; read-out: pTGI (converted)
  TGI: 53.7 µM
786-0
  GI50: 12.6 µM
786-0; [1]
  CC50: > 100 µM
786-0; read-out: pTGI (converted)
  TGI: 44.7 µM
M14
  GI50: 10 µM
M14; [1]
  CC50: > 100 µM
M14; read-out: pTGI (converted)
  TGI: 49 µM
MDA-MB-231
  GI50: 2.09 µM
MDA-MB-231; [1]
  CC50: > 100 µM
MDA-MB-231; read-out: pTGI (converted)
  TGI: 6.03 µM
OVCAR-3
  GI50: 1.86 µM
OVCAR-3; [1]
  CC50: > 100 µM
OVCAR-3; read-out: pTGI (converted)
  TGI: 4.57 µM
UACC-62
  GI50: 5.37 µM
UACC-62; [1]
  CC50: > 100 µM
UACC-62; read-out: pTGI (converted)
  TGI: 30.9 µM
UO-31
  GI50: 4.07 µM
UO-31; [1]
  CC50: > 100 µM
UO-31; read-out: pTGI (converted)
  TGI: > 100 µM
TK-10
  GI50: 24.5 µM
TK-10; [1]
  CC50: > 100 µM
TK-10; read-out: pTGI (converted)
  TGI: 63.1 µM
SN12C
  GI50: 11.5 µM
SN12C; [1]
  CC50: > 100 µM
SN12C; read-out: pTGI (converted)
  TGI: > 100 µM
A498
  GI50: 91.2 µM
A498; [1]
  CC50: > 100 µM
A498; read-out: pTGI (converted)
  TGI: > 100 µM
HL-60(TB)
  GI50: 3.8 µM
  LC50: > 100 µM
HL-60(TB); read-out: pTGI (converted)
  TGI: > 100 µM
NCI-H460
  GI50: 10.5 µM
  LC50 (50% net cell kill): > 100 µM
NCI-H460; read-out: pTGI (converted)
  TGI: > 100 µM
KM12
  GI50: 4.27 µM
  LC50 (50% net cell kill): > 100 µM
KM12; read-out: pTGI (converted)
  TGI: 74.1 µM
NCI/ADR-RES
  GI50: 5.5 µM
NCI/ADR-RES; [1]
  CC50: > 100 µM
NCI/ADR-RES; read-out: pTGI (converted)
  TGI: 33.1 µM
HOP-62
  GI50: 13.5 µM
  LC50: 72.4 µM
HOP-62; read-out: pTGI (converted)
  TGI: 31.6 µM
BT-549
  GI50: 9.77 µM
BT-549; [1]
  CC50: > 100 µM
BT-549; read-out: pTGI (converted)
  TGI: > 100 µM
OVCAR-4
  GI50: 0.0141 µM
OVCAR-4; [1]
  CC50: 3.24 µM
OVCAR-4; read-out: pTGI (converted)
  TGI: 0.977 µM
SF-539
  GI50: 5.25 µM
  LC50: 77.6 µM
SF-539; read-out: pTGI (converted)
  TGI: 21.4 µM
EKVX
  GI50: 2.82 µM
  LC50 (50% net cell kill): > 100 µM
EKVX; read-out: pTGI (converted)
  TGI: 8.91 µM
NCI-H522
  GI50: 2.88 µM
  LC50: > 100 µM
NCI-H522; read-out: pTGI (converted)
  TGI: 22.9 µM
